Test results reported in ChEMBL document CHEMBL1142508, “3-Amino-2(5H)furanones as inhibitors of subgenomic hepatitis C virus RNA replication” (Bioorg Med Chem, 2008).

How the values were obtained:
[1] = system: Hepatitis C virus; assay: Antiviral activity against HCV in human HBI10A cells by ELISA; format: functional, organism-based, Hepacivirus hominis
Outline: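 HCV subgenomic replicon-bearing Huh-7-derived HBI10A cells kept in D-MEM + 10% FBS with G418. Compounds from DMSO stocks, diluted in D-MEM, DMSO at most 1%, tested at final 10^3, 10^2, […]. Cell-ELISA for NS3 with anti-NS3 10E5/24 MAb, in triplicate. Parental Huh-7 cells give the background. EC50 from Hill-equation fit of NS3 signal reduction. IFN-α positive control.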

[2] = Cytotoxicity against human HBI10A cells after 20 hrs by MTS assay; format: cell-based
Outline: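 MTS read-out in HBI10A replicon cells seeded at 1 × 10^4 per 100 µL D-MEM + 5% FBS. After 4 h at 37 °C, compounds added at final 10^3, 10^2, […]. Incubated 20 h at 37 °C, then MTS for a further 4 h. Stopped with 10% SDS; absorbance at 492 nm.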

SMILES	EC50 [1] [µM]	IC50 [1] [µM]	CC50 at 20 h [2] [µM]
O=C(O)c1nc(-c2cccs2)nc(O)c1O	9.3	0.15	–
COC(=O)C1=C(NCc2ccccc2)C(=O)OC1C (stereo not drawn)	> 1000	–	> 1000
CNC1=C(C(C)=O)C(C)OC1=O (stereo not drawn)	132	–	819
CNC1=C(C(=O)Nc2ccccc2)C(C)OC1=O (stereo not drawn)	19	–	> 1000
CNC1=C(C(=O)OC)C(C)OC1=O (stereo not drawn)	525	–	> 1000
CNC1=C(C(C)=O)COC1=O	521	–	> 1000
CNC1=C(C(=O)OC)C(C)OC1O (stereo not drawn)	66	–	> 1000
CCOC(=O)C1=C(NC)C(=O)OC1C(=O)OCC (stereo not drawn)	> 1000	–	> 1000
CNC1=C(c2ccccc2)C(c2ccccc2)OC1=O (stereo not drawn)	17	–	28
